Screens: PubChem BioAssay, Johns Hopkins Ion Channel Center
In the library only some 3.5% were active in any assay of this set; here they are far more common.
MrgX1 PAM – human MrgX1 positive allosteric modulation, primary screen. MrgX1-HEK293, Fluo-4 calcium flux, FDSS; hits give high values. B-score at 10 µM. 0.63% of 310,000 active. AID 588675;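 active = plate-corrected calcium response at least 3 library SD above typical, normal starting fluorescence, not activating the receptor alone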;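 note: compound read alongside a low EC10 to EC30 dose of BAM8-22 agonist; peak minus trough fluorescence over baseline measured at the second addition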
Target sequence (Q96LB2 whole entry, looked up): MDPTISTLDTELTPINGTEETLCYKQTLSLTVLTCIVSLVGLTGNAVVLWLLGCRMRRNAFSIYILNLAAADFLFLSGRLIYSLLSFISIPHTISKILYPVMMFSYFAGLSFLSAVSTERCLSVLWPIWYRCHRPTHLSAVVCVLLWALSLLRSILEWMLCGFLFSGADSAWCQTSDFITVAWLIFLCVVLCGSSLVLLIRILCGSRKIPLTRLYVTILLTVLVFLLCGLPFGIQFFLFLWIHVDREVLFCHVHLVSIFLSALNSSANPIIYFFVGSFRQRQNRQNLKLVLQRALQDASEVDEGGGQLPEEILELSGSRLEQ
MrgX1 ag – activates human MrgX1 receptor signaling | AID 588627 | B-score at 10 µM | Q96LB2 | 0.44% of 310,000 active | MrgX1-HEK293 cells, Fluo-4 calcium fluorescence, agonist mode; hits give high values;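 active = calcium response B-score plate-corrected fluorescence ratio at least 3 library SD, with starting fluorescence B-score inside 5 SD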
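Material – MrgX1-expressing HEK293 cells · Input – 15,000 cells seeded per well · Dosing – compound as first of three additions · Times – overnight seeding, then 1 h dark dye loading · Measured by – kinetic Fluo-4 NW fluorescence of intracellular calcium · Read-out – B-scored fluorescence response ratio · Benchmarks – positive and negative control wells on each plate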
MrgX1 antagonist – antagonists of human MrgX1 receptor. Q96LB2. MRGX1-HEK293 calcium flux, Fluo-4, BAM8-22 antagonism; hits give low values. B-score at 10 µM. 1.3% of 310,000 active;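 active = calcium-response B-score plate-corrected more than 3 library SD below zero, starting fluorescence within 5 deviations, no agonist response on first addition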;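 note: peak minus trough fluorescence over baseline after final BAM8-22 challenge near maximal dose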
RGS4 inh – human RGS4 inhibition. HEK293 M3R/RGS4 inducible, Fluo-4 calcium flux; hits give high values; triggered by carbachol at its EC20. B-score at 10 µM. AID 463165. 0.45% of 310,000 active;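 active = B-score, a plate-corrected calcium signal, over three deviations above library mean, with baseline fluorescence within five deviations of library mean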;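 note: RGS4 expression induced by doxycycline in cells with stable M3 receptor; B-score is computed from the integrated fluorescence ratio over baseline after carbachol; higher B-score means a larger calcium signal and so more RGS4 inhibition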
Target sequence (P49798 whole entry, looked up): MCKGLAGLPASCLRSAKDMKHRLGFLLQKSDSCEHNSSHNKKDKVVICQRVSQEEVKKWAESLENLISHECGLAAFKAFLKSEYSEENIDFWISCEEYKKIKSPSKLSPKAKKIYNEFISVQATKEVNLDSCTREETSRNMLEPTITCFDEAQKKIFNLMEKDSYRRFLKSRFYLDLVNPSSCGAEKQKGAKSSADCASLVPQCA
RGS4 pot – RGS4 potentiation or activation; HEK293 M3R/inducible RGS4, carbachol calcium flux Fluo4; hits give low values; B-score at 10 µM; 0.92% of 310,000 active; AID 463111;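 active = B-score of the integrated calcium signal more than 4 SD below the library mean, with starting fluorescence not abnormally high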;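 note: negative B-score means reduced calcium response which marks RGS4 activation or potentiation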
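Assay system: HEK293 FlpIn-TREx cells, stable M3R, doxycycline-inducible RGS4 / Probe or stimulus: carbachol, ECmax concentration / Times: overnight RGS4 induction, 30 min dye load 37 °C, 20 min compound RT / Signal: kinetic calcium fluorescence imaging with Fluo4-AM dye, 2 µM / Measure: Agonist-evoked peak-minus-minimum fluorescence over baseline, integrated ratio, B score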
MrgX1 antag conf – confirmation of human MrgX1 receptor antagonists; shares compounds with MrgX1 antagonist; MrgX1-HEK293, BAM8-22 calcium flux, Fluo-4; hits give low values; remaining BAM8-22 calcium response % of control (hits give low values), % at 10 µM; 19% of 2,300 active; AID 602420;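 active = remaining agonist calcium response no higher than 100% minus 3 SD of agonist-only control wells, with starting fluorescence near control levels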;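 note: agonist BAM8-22 given at a near maximal EC90 to ECmax level; peak minus minimum fluorescence divided by baseline after agonist addition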
HEK293 Ca flux – MrgX1 antagonist counter-screen hit in parental HEK293 cells | 2% of 4,000 active | shares compounds with MrgX1 antagonist | Fluo-4 calcium fluorescence, FDSS | fluorescence ratio F(max-min)/F0 at 10 µM | AID 624111;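 active = duplicate-averaged calcium fluorescence ratio at least three times the standard deviation of buffer wells, a nonspecific response in parental cells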
HEK293 Ca counter – counter-screen for MrgX1 allosteric activators: effect in parental HEK293 cells | parental HEK293 calcium flux, Fluo-4 fluorescence ratio; hits give high values | AID 624114 | 0.4% of 4,000 active | shares compounds with MrgX1 antagonist | fluorescence ratio F(max-min)/F0 at 10 µM;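 active = calcium fluorescence ratio, averaged over duplicates, at least 3 SD of the buffer-well ratio, meaning a nonspecific response in receptor-free cells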;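 note: untransfected parental HEK293 lacking MrgX1 used as counterscreen for MrgX1 allosteric activators; fluorescence change taken during the second addition on a kinetic imager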
HEK293 Ca cntr2 – counter-screen for MrgX1 activators: effect in parental HEK293 cells; shares compounds with MrgX1 antagonist; Fluo-4 calcium fluorescence (FDSS); hits give high values; fluorescence ratio F(max-min)/F0 at 10 µM; 8.7% of 4,000 active;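 active = calcium fluorescence ratio at least three times the spread of buffer wells, meaning a non-specific response in parental cells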
Numbers without * were called inactive; i = inactive; nt = not tested or not shown.

SMILES | MrgX1 PAM | MrgX1 ag | MrgX1 antagonist | RGS4 inh | RGS4 pot | MrgX1 antag conf | HEK293 Ca flux | HEK293 Ca counter | HEK293 Ca cntr2
COCCNC(=O)C1CC2Cn3c(nc4cc(C)c(C)cc43)C2N1C (stereo not drawn) | i | i | i | i | i | nt | nt | nt | nt
O=C1C2CCCN2C(c2ccc(Br)cc2)N1c1ccc(F)cc1 (stereo not drawn) | i | i | -5.7* | i | i | i | i | i | i
Cc1ccccc1Cc1c(C)nc2ncnn2c1C | i | i | -7.8* | i | i | i | i | i | i
O=C(Nc1ccccc1F)Nc1cc(S(=O)(=O)N2CCOCC2)ccc1N1CCCC1 | i | i | i | i | i | nt | nt | nt | nt
CC(C)NC(=S)N1CCN(Cc2ccc3c(c2)OCO3)CC1 | i | i | i | i | i | nt | nt | nt | nt
CC1CC(C)CN(C(=O)c2cc(-c3ccncc3)nc3ccccc23)C1 (stereo not drawn) | i | i | i | i | i | nt | nt | nt | nt
COc1ccc(C2N(c3ccc(F)cc3)C(=O)C3CCCN32)cc1 (stereo not drawn) | i | i | -6.3* | i | i | i | i | i | i
Cc1c(CCOC(=O)C23CC4CC(CC(C)(C4)C2)C3)sc[n+]1Cc1ccccc1 | i | i | i | i | i | nt | nt | nt | nt
COC(=O)c1ccccc1S(=O)(=O)N1CCC(C(=O)OCc2ccc([N+](=O)[O-])cc2)CC1 | i | i | i | i | i | nt | nt | nt | nt
COc1cc(NC(=O)c2ccco2)c(OC)cc1NC(=O)Nc1ccccc1Cl | i | i | -5.9* | i | i | i | i | i | i
COc1ccc(NS(=O)(=O)c2cccc(C(=O)NCc3ccco3)c2)cc1 | i | i | -6.5* | i | i | i | i | i | 55*
Oc1ccc(/C=N/n2cc(-c3ccccc3)[nH]c2=S)cc1 | i | i | i | i | i | nt | nt | nt | nt
O=C(Nc1nsc(-c2ccccc2)n1)c1cccs1 | i | i | -10* | i | i | i | i | i | i
Nc1nc(-c2ccccn2)nc(N)c1Cc1c(F)cccc1Cl | i | i | i | i | i | nt | nt | nt | nt
CCOc1cccc(NC(=O)C2CC(=O)N(c3ccc(F)cc3)C2)c1 (stereo not drawn) | i | i | i | i | i | nt | nt | nt | nt
Cc1ccc(NC(=O)c2ccccc2-c2ccccc2C(=O)O)cc1 | i | i | -6.6* | i | i | i | i | i | i
O=C(NN1C(=O)/C(=C/c2ccc(O)c([N+](=O)[O-])c2)SC1=S)c1ccccc1Cl | i | i | i | i | i | nt | nt | nt | nt
Cc1cccc(N(CC(=O)NC2CCCCC2)C(=O)c2c(C)noc2C)c1 | i | i | -6.5* | i | i | i | i | i | i
CCOC(=O)c1cccc(NC(=O)CSc2nc(N)cc(N)n2)c1 | i | i | -7.7* | i | i | i | i | i | i
CC(C)Oc1ccc2c(c1)OC(c1ccccc1)(C(F)(F)F)NC2=O (stereo not drawn) | i | i | -5.8* | i | i | i | i | i | i
O=S(=O)(NCc1ccc(F)cc1)c1ccc(-n2cccn2)cc1 | i | i | i | i | i | nt | nt | nt | nt
O=C(COc1ccc(S(=O)(=O)N2CCCC2)cc1Cl)NCc1ccccn1 | i | i | -6.2* | i | i | i | i | i | i
COc1cc2c(cc1OC)-c1cc(Nc3cccc(F)c3)nc(=O)n1CC2 | nt | nt | nt | i | i | nt | nt | nt | nt
CC(C)(C)N=C1NC(=NC(C)(C)C)c2ccccc21 | i | i | -5* | i | i | i | i | i | 51*
O=c1cc(Cc2ccccc2)[nH]c(=S)[nH]1 | i | i | -5* | i | i | i | i | i | i
SMILES | MrgX1 PAM | MrgX1 ag | MrgX1 antagonist | RGS4 inh | RGS4 pot | MrgX1 antag conf | HEK293 Ca flux | HEK293 Ca counter | HEK293 Ca cntr2
Cc1ccc(NC(=O)c2ccccc2)cc1 | i | i | -4.7* | i | i | i | i | i | i
CC(/C=C/c1ccccc1)NC(N)=O (stereo not drawn) | i | i | -5.8* | i | i | i | i | i | i
O=C(Nc1ccc(NC(=O)c2ccccc2)nc1)c1ccncc1 | i | i | -6.8* | i | i | i | i | i | i
CCOC(=O)C(C)Sc1nc(=O)n2ccccc2n1 (stereo not drawn) | i | i | -5.1* | i | i | i | i | i | i
O=C(CSc1nc2ccccc2[nH]1)Nc1ccc(F)cc1 | i | i | i | i | i | nt | nt | nt | nt
O=C(NC1CCCN(c2ccc(C(F)(F)F)cn2)C1)c1ccnc(Cl)c1 (stereo not drawn) | i | i | -4.9* | i | i | 84%* | i | i | i
Cc1ccc(NC(=O)c2sccc2C)cc1S(=O)(=O)N(C)C | i | i | -5.2* | i | i | i | i | i | i
O=C(c1ccco1)N1CCN(Cc2cc(=O)c(OCc3c(F)cccc3Cl)co2)CC1 | i | i | i | i | i | nt | nt | nt | nt
O=C(NCCC1=CCCCC1)N[C@@H](Cc1ccccc1)C(=O)O | i | i | -9.7* | i | i | i | i | i | i
Cc1c(C(=O)O)[nH]c2c1C(=O)CC(c1ccc(Cl)cc1)C2 (stereo not drawn) | i | i | -4.5* | i | i | i | i | i | i
CCCN1C2CCCC1CC(NC(=O)Nc1cccc(C(C)=O)c1)C2 (stereo not drawn) | i | i | i | i | i | nt | nt | nt | nt
